# PAD4 FP inh: inhibitors of human PAD4; AID 485272; Q9UM07; inhibition, % at 6.36 µM; recombinant PAD4, RCA probe fluorescence polarization; actives 0.41% (n = 330,000);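 active means percent inhibition above a cutoff equal to the mean of all tested compounds plus 3 SD, cut at about 15% in these data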;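 further: 0% = PAD4 with RCA probe and DMSO and 100% = probe without PAD4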
# TCR-CD3 inh: blocks the human TCR-CD3 interaction; TAMRA-labeled TCR probe fluorescence, biochemical; inhibition, % at 9.4 µM; actives 0.37% (n = 360,000); AID 651800; in the data active means inhibition above about 19%;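 further: recombinant mutant TCR 2C K166C tagged with TAMRA read by polarization; 0% = receptor in buffer alone and 100% = receptor with positive control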
# SIAE inh: human SIAE inhibition, primary screen | actives 0.69% (n = 370,000) | AID 1053197 | SIAE FP-Rh probe binding, fluorescence polarization | inhibition, % at 9.66 µM | Q9HAT2;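 active means inhibition above a cutoff: mean of compounds within the control limits plus 3 SD of those, cut at about 17% in these data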;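 further: 0% = plate median of compound wells and 100% = probe without SIAE protein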
# TDP2 absorb: TDP2 (human) inhibition, absorbance primary screen; O95551; recombinant TDP2, T5PNP hydrolysis, p-nitrophenol absorbance 415 nm; inhibition, % at 12.8 µM; actives 0.34% (n = 370,000); AID 720702;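 active means inhibition above the mean of all tested compounds plus 3 SD, set per campaign, cut at about 25% in these data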;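 further: 0% = DMSO with enzyme and 100% = buffer with substrate but no TDP2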
# Target sequence (O95551 whole entry, looked up): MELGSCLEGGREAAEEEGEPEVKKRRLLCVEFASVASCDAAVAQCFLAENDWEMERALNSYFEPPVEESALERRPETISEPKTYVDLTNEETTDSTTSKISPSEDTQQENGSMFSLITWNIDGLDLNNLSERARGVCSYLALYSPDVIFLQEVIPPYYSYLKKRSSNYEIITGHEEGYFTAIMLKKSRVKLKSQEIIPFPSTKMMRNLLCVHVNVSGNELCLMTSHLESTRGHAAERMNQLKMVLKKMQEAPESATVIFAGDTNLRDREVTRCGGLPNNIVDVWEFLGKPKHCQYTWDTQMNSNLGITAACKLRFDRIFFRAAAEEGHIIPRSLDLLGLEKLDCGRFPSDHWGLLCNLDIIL
#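 System – recombinant human TDP2 · Amount – 120 nM TDP2 per well · Buffer or medium – Mg2+-containing Tris-HCl buffer, pH 7.5 · Reagent – T5PNP substrate, 5 mM · Dosing – 12.8 µM single point, 1% DMSO · Incubation – 2 h at 37 °C · Measured by – epi absorbance · Read-out basis – percent inhibition · Benchmarks – high control without enzyme, low control DMSO plus TDP2 · Repeats – singlicate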
# ABHD4 inh: inhibitors of mouse ABHD4; purified mABHD4, FP-Rh probe fluorescence polarization; inhibition, % at 8.92 µM; actives 0.54% (n = 370,000);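 active means inhibition exceeding the mean over every tested compound plus 3 SD, cut at about 30% in these data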;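 further: 0% = plate median of compound wells and 100% = S159A mutant with DMSO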
#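 Test system: mABHD4 protein | Buffer or medium: HEPES pH 7.0 buffer, 150 mM NaCl, 0.01% Pluronic F-127 | Probe or stimulus: FP-Rh fluorescent activity-based probe, added after compound pre-incubation | Timing: Pre-incubation 45 min, probe exposure 60 min, at 25 °C | Technique: Fluorescence polarization, excitation 525 nm, emission 598 nm, BODIPY TMR filters | Repeats: Single well per compound (singlicate)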
# HTRA1 inhibitor: inhibitors of human serine peptidase HTRA1; Q92743; recombinant HTRA1, FP-rhodamine activity-based probe, fluorescence polarization; inhibition, % at 5.96 µM; actives 0.5% (n = 340,000); AID 504803; in the data active means inhibition above about 36%;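 further: 0% = enzyme with DMSO and 100% = wells lacking enzyme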
# mABHD4 conf: ABHD4 (mouse) inhibition, FP confirmation | purified mABHD4, FP-Rh probe fluorescence polarization | actives 55% (n = 1,800) | shares compounds with ABHD4 inh | inhibition, % at 8.92 µM | AID 720658;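 active means mean inhibition across replicates above the hit cutoff set in the primary screen, cut at about 30% in these data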;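 further: 0% = wild-type ABHD4 with DMSO and 100% = catalytically dead S159A mutant with DMSO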
# The depositor's hits bear a star; . = no result given; + = active, no number. Compounds with a hit are over-represented: about 2% of the library has one in this group of screens.
SMILES,PAD4 FP inh,TCR-CD3 inh,SIAE inh,TDP2 absorb,ABHD4 inh,HTRA1 inhibitor,mABHD4 conf
NNc1nc2c(Cl)ccc(Cl)c2s1,1,7,10,5,39*,8,48*
O=C(c1cccnc1)N1N=C(C2CC2)CC1(O)C(F)(F)F (centres undefined),-11,-2,3,9,4,11,.
Cc1[nH]n(-c2ccccc2)c(=O)c1C(=O)c1ccccc1,-5,-6,-2,4,4,7,.
COc1cc(NC(=O)Nc2nc(C(N)Cc3ccc(C(F)(F)F)cc3)cs2)cc(OC)c1OC (centres undefined),.,-14,-21,-5,44*,.,39*
COc1ccccc1NS(=O)(=O)c1ccc(N/N=C/C=C/c2ccccc2[N+](=O)[O-])c([N+](=O)[O-])c1,0,6,-3,4,1,4,.
O=C1c2cccc3c(N4CCCCC4)ccc(c23)C(=O)N1c1ccccn1,4,8,4,2,-6,-2,.
Cc1cc2c(cc1C)N(C(=O)CSC1=NCCS1)C(C)(C)c1ssc(=S)c1-2,6,3,9,4,37*,30,14
C=CCOc1ccc(C(c2c(C(=O)O)[nH]c3ccccc23)c2c(C(=O)O)[nH]c3ccccc23)cc1,-1,5,2,15,55*,10,53*
O=C(NCc1ccccn1)c1ccccc1OCc1ccccc1Cl,.,0,-1,6,4,-4,.
O=C(O)/C=C1\CCCc2ccccc2C1O (centres undefined),-8,-2,-4,-8,0,3,.
COc1ccc(NC(=O)NNC(=O)CCn2nc(C)c([N+](=O)[O-])c2C)cc1OC,.,.,3,1,4,.,.
CC1Cc2ccccc2C(CCc2ccccc2)=N1 (centres undefined),-5,-7,-3,1,1,-7,.
COc1ccc(COC[B-](F)(F)F)cc1,.,6,0,7,44*,6,29
CCOC(=O)C1=C(COC(=O)C2CC(=O)N(c3ccc(CC)cc3)C2)NC(=O)NC1C (centres undefined),1,2,4,3,2,8,.
COc1cccc(C(NC(C)=O)c2ccc3cccnc3c2O)c1 (centres undefined),2,-8,3,-17,8,32,.
O=C(NNc1ccccn1)C(=O)NNS(=O)(=O)c1ccc(F)cc1,-6,4,7,1,36*,2,30*
N#C/C(=C(/O)c1ccc(-c2cccc([N+](=O)[O-])c2)o1)c1nc2ccccc2s1,.,0,9,0,31*,4,56*
O=C(O)c1ccc(NCCC2=CCCCC2)c([N+](=O)[O-])c1,-1,-3,1,3,41*,-5,45*
O=C(CNc1cccc2ccccc12)N/N=C/c1ccc(C(=O)O)cc1,1,-1,9,8,30*,4,21
C=C(C)CN(CC)c1nc(N)c2c(N)nc3c(c2c1C#N)CC(=O)N3C12CC3CC(CC(C3)C1)C2,-2,5,7,-1,36*,25,25
O=C1C=C(Nc2ccc(O)cc2)CC(c2ccco2)C1 (centres undefined),0,1,-6,-1,44*,26,19
CC(=Nc1ccc(O)cc1)c1sc2ccccc2c1O,-6,8,2,6,39*,10,0
Cc1cccc(C)c1NC(=O)CSCC(=O)c1ccc(O)c(O)c1,2,5,0,2,32*,30,27
CCOC(=O)Cc1csc(NC(=O)c2sc3nc4ccc(C)cc4cc3c2N)n1,-5,2,4,8,36*,-17,14
N#CCCN(C(=O)CSc1ncccn1)c1ccc2c(c1)OCCO2,-4,0,2,2,3,6,.
SMILES,PAD4 FP inh,TCR-CD3 inh,SIAE inh,TDP2 absorb,ABHD4 inh,HTRA1 inhibitor,mABHD4 conf
CCCCC1CC(CSc2ncn[nH]2)OC1=O (centres undefined),-3,1,5,10,79*,2,-13
Oc1csc(Cc2nc(-c3ccc(-c4ccccc4)cc3)cs2)n1,-1,2,4,-6,33*,2,-8
O=C(Nc1cc([N+](=O)[O-])ccc1O)c1ccc2c(c1)C(=O)N(Cc1ccco1)C2=O,2,13,2,-8,38*,4,51*
CCOC(=O)c1c(C)[nH]c(O)c1C=Nc1ccc(Cl)cc1,-6,12,1,5,59*,24,8
CCN(CC)C(=O)C1=C(C)N(CCC2=CCCCC2)C(=O)C(CC(=O)NCc2cccs2)C1 (centres undefined),.,4,-1,-3,4,6,.
NNC(=S)Nc1cccc(-c2n[nH]c(=S)o2)c1,3,-1,0,1,35*,8,22
CCCC(=O)NC(c1ccc(OC)cc1)c1ccc2cccnc2c1O (centres undefined),4,-5,12,-13,4,27,.
COc1cc(/C=C/C(=O)O)cc(S(=O)(=O)Nc2cc(Cl)c(Cl)cc2Cl)c1OC,0,6,2,-6,32*,-11,35*
O=S(=O)(Nc1nc(-c2ccco2)c(-c2ccco2)s1)c1ccc(F)cc1F,.,11,-1,4,47*,5,12
C=CCN(C(=O)c1csnn1)C(C(=O)NCc1ccc(F)cc1)c1ccccc1 (centres undefined),-4,1,-3,-16,-9,-2,.
Cc1ccc(/C=C/C(=O)OC(C)C(=O)NC2CCCCC2C)o1 (centres undefined),1,7,4,4,2,-7,.
COc1cc(/C=N/NC(=S)NC2CC3CCC2C3)ccc1O (centres undefined),-1,1,3,-1,9,0,.
COc1cc(/C=N/n2nnnc2N)ccc1OCc1c(C)no[n+]1[O-],0,-2,-10,0,1,-4,.
O=c1[nH]c(=S)[nH]cc1Oc1ccc(Br)cc1Br,.,-5,-4,-6,-4,3,.
CNCc1ccccc1Sc1cc(O)ccc1O,-2,3,17,13,50*,36,63*
Clc1ccc(-c2cn(-c3ccc(Cl)cc3)c3[n+]2CCCCC3)cc1,1,3,7,-8,-4,-1,.
CC(C)c1nnc(NC(=O)CCC(=O)NCc2ccccc2Cl)s1,1,10,-1,16,-1,7,.
CCn1cnc2cc(NCc3cccc(OC)c3O)ccc21,0,5,0,-1,+,13,6
O=C(NCC(c1ccccc1)c1ccccc1)[C@H](Cc1ccccc1)NC1(C(=O)NC2CCCCC2)CCOCC1,.,.,-4,-20,-2,.,.
COc1ccc2c(c1)Cc1sc(NC(=O)c3cccnc3)nc1-2,-8,3,6,-8,10,5,.
CCOc1ccc2c(c1)C(NC(C)=O)C(=O)N2CCN1CCOCC1 (centres undefined),.,6,-13,15,11,-1,.
